S1P1 ag-PAM = agonists and agonism potentiators of human S1P1 receptor. S1P1 CRE-bla cells, forskolin, beta-lactamase FRET, potentiator mode; S1P1 agonist co-added at EC20, 2 nM; 100% = saturating reference agonist, 0% = basal. activation, % at 9.5 µM. 56,000 compounds, 0.57% hits. AID 449;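 active = activation above a cutoff set at the mean activation of all tested compounds plus 3 SD, cut at about 54% in these data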;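 also: forskolin at 4 µM as EC80 and the EC20 agonist is SEW2871; 100% = SEW2871 at its EC100 plus forskolin at EC80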
M1 antag = blocks the rat M1 muscarinic receptor response to acetylcholine; B-score at 10 µM; AID 628; CHO-M1 cells, Fluo-4 calcium, ACh EC80 antagonist mode; hits give low values; 64,000 compounds, 3.4% hits; P08482;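 active = calcium fluorescence response, raw or row-and-column corrected B-score, differing from the plate sample mean either way at a set confidence level, mostly lower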
D1 mod = allosterically modulates the human D1 dopamine receptor; 58,000 compounds, 5.9% hits; P21728; B-score at 10 µM; HEK293 D1, CRE-luciferase, dopamine EC30 potentiation; actives deviate in either direction; AID 641;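 active = luminescence count or its row- and column-corrected plate score outside the 99.7% band of the plate's sample wells, on either side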
Target sequence (P21728 whole entry, looked up): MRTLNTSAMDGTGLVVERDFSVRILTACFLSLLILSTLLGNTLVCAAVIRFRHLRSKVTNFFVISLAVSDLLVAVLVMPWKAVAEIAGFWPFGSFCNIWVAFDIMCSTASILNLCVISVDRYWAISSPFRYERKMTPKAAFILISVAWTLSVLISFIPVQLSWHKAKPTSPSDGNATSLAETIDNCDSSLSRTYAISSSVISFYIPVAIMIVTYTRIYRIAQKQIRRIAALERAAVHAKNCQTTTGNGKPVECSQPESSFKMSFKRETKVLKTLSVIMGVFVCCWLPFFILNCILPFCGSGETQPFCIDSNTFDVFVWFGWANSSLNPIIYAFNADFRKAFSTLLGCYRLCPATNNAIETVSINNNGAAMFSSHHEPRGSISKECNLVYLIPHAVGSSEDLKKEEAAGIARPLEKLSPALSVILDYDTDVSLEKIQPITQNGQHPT
S1P3 agonist = activates the human S1P3 receptor. 60,000 compounds, 0.1% hits. activation, % at 4.5 µM. AID 373. Q99500. S1P3 NFAT-BLA reporter cells, agonism, FRET ratio; relative to 1 µM S1P, basal subtracted;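 active = activation above the screen-wide mean plus 3 SD, cut at about 4.5% in these data, passing the limit was not always enough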
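Material: Human S1P3 NFAT-BLA reporter CHO cells | Incubation: Overnight plating, 4 h compound 37 °C, 2 h substrate RT | Signal: FRET β-lactamase substrate fluorescence, excitation 405 nm, 460/535 nm emission ratio, background-subtracted | Compound: 4.5 µM final, single dose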
M1 ag = activates the M1 muscarinic receptor. CHO-M1 cells, Fluo-4 calcium fluorescence, agonist mode; hits give high values. B-score at 10 µM. 64,000 compounds, 3% hits. AID 626;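 active = fluorescence rise, raw or as B-score row- and column-corrected plate score, outside the 99.7% band of its plate's samples, either direction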
Numbers without * were called inactive; . = not tested or not shown. Shown are actives, neighbours in structure and some others; about 11% of the full set was active somewhere.

SMILES	S1P1 ag-PAM	M1 antag	D1 mod	S1P3 agonist	M1 ag
CCc1cccc(NC(=O)CN(C)S(=O)(=O)c2cnc[nH]2)c1	8	0.061	.	0	0.21
N#CCCN1CCN(S(=O)(=O)c2ccc(S(=O)(=O)N3CCOCC3)cc2)CC1	-4	0.31	-0.14	0	-0.21
COc1ccc(-c2noc(-c3ccccc3Cl)n2)cc1OC	.	0.8	0.24	0	0.47
CC(c1ccccc1)C(CC(=O)O)C(=O)NC1CCCCC1 (stereo not given)	1	0.078	-0.23	0	-0.47
C=CCn1c(=O)c2c(C)c(C)sc2n2c(Nc3ccccc3)nnc12	-12	0.15	1.6	0	0.34
Cc1ccc(S(=O)(=O)NC(=O)c2cc(C)n(CCCN3CCOCC3)c2C)cc1	5	0.15	-2.4*	0	-0.012
O=C(c1ccco1)N1CCN(Cc2cccc(F)c2)CC1	.	-0.12	-0.19	-1	-1.1
Cn1c(C(=O)Nc2ccc3c(c2)OCCO3)cc2sccc21	15	-0.54	-2.7*	0	0.55
Cc1cc(C)n(CC(O)CN2c3ccccc3Sc3ccccc32)n1 (stereo not given)	-14	-0.91	0.38	0	-1.1
O=C(NCCOc1ccccc1)c1n[nH]c(=O)c2ccccc12	-1	-0.015	0.49	0	-0.29
COc1ccc2nc(SCC(=O)NC(C)(C)C)[nH]c2c1	8	-0.014	-2.1*	0	-0.17
O=C(COC(=O)c1cnccn1)c1ccc2c(c1)CCCC2	.	-0.14	0.23	.	1
CCOC(=O)N1CCN(C(=O)c2cnn(-c3ccccc3)c2NC(=O)c2ccccc2F)CC1	10	-0.31	-0.97	0	0.3
COCCNc1oc(-c2ccc(Cl)cc2)nc1C#N	1	-0.34	0.62	-3	-0.2
CC1(C)CC(=O)C(C=Nc2ccc3[nH]ncc3c2)=C(O)C1	99*	-0.61	-1.2	-2	0.25
O=C(NCc1cccs1)C1CCCN(c2nc3ccccc3o2)C1 (stereo not given)	17	0.024	-0.37	1	-0.48
COc1ccc(Cn2nnnc2CN(Cc2cc3cccc(C)c3[nH]c2=O)C2CCCC2)cc1	-17	1.1	-3.3*	-1	2.2
CC(C)CCNC(=O)Cn1c(NCCC(C)C)nc2c1c(=O)n(C)c(=O)n2C	6	1.3*	-0.0042	0	-1.3
Cc1ccc2c(c1)C1CN(C)CCC1N2C(=O)Nc1ccc(Cl)cc1 (stereo not given)	.	-1.3	-4.2*	.	-1.4
O=C1C2C3C=CC(O3)C2C(=O)N1CC(O)c1ccccc1 (stereo not given)	-8	.	-0.22	-1	.
Cc1ccc2cc(CN(Cc3cccs3)C(=O)c3ccco3)c3nnnn3c2c1C	0	-0.31	3.7*	0	1.7
O=C(Cn1cccc1C(=O)c1ccccc1)NCc1ccco1	-7	-0.91	-3.5*	0	-0.11
Cc1ccc(S(=O)(=O)N2CCCC(C(=O)N(Cc3cccs3)C3CC3)C2)cc1 (stereo not given)	.	0.32	.	.	0.1
Cc1cccc(N2CCN(c3nc4ccccc4n4cnnc34)CC2)c1C	-21	0.36*	0.48	-1	0.59
Cc1ccc(-c2nnc3c4ccccc4c(C)nn23)cc1S(=O)(=O)N1CCN(C)CC1	-32	-0.36	9.9*	0	2
SMILES	S1P1 ag-PAM	M1 antag	D1 mod	S1P3 agonist	M1 ag
CCC(=O)Nc1c(C#N)c2nc3ccccc3nc2n1-c1ccccc1C	13	0.0037	3.7	1	-0.19
CN1CCN(S(=O)(=O)c2ccc(-c3ccc(Cl)cc3)cc2)CC1	-11	0.82	-4.9*	0	-0.051
CSCC[C@H](NC(=O)OC(C)(C)C)c1nnc(SCC(N)=O)o1	-1	-0.63	-2.2*	0	0.53
CCc1ccc2nc(N3CCN(C)CC3)c(C#N)cc2c1	-6	0.063	-4.9*	0	-0.13
O=C(CCC1CC(=O)Nc2ccccc21)NCc1cccnc1 (stereo not given)	-16	0.46	0.25	1	0.35
COC(=O)C1C(=O)NC(SC)=C(C#N)C1c1ccccc1F (stereo not given)	3	0.004	.	-1	0.12
CCCCCn1c(=O)[nH]c2cc(C(=O)NCCCN3CCC(C)CC3)ccc2c1=O	.	-1.4	-2.2	.	-0.27
Clc1ccc2[nH]c3c(NCCN4CCOCC4)ncnc3c2c1	-35	-0.34	3.2	-1	1.1
O=S(=O)(N1CCOCC1)n1c(Cc2ccccc2)nc2ccccc21	-37	0.62	4.4*	0	0.17
CCOc1ccc(C2C=C(c3ccccc3)Nc3nnnn32)cc1 (stereo not given)	13	0.0052	-0.36	0	0.51
Cc1nnc(SCC(=O)N2CCC(c3noc4ccc(F)cc34)CC2)s1	69*	-0.22	-1.8	0	-0.0085
COc1nc(C)ccc1-c1noc(-c2ccco2)n1	-5	.	-1.3*	1	.
CN(C(=O)Cn1c(=O)n(CCCCC(=O)NC2CCCC2)c(=O)c2ccccc21)C1CCCCC1	-9	0.47	0.0074	-1	0.56
O=C(NC1CCCC1)c1ccc2nc(-c3ccco3)c(-c3ccco3)nc2c1	-11	0.051	-0.28	-1	7.1*
CCCNC(=O)c1ccc(CNc2c(N3CCC(C(=O)OCC)CC3)c(=O)c2=O)cc1	16	-0.13	-1.4	1	0.74
CCNc1nc(OCCNS(=O)(=O)c2cc(C)ccc2C)nc(N(C)C)n1	-24	1.8*	2.8	-1	-0.83
S=C(NCC1CCCO1)n1nnc2ccccc21 (stereo not given)	-2	0.35	-0.74	-1	-0.25
Cc1sccc1C1C(C#N)=C(N)SC(N)=C1C#N	-4	0.44	-1.2	-4	130*
COc1cc(N2CCCC2)c(OC)cc1/C=c1/sc2nc3ccccc3n2c1=O	-9	0.27	0.13	-4	13*
COc1ccccc1N1CCN(C(=O)c2oc3ccccc3c2C)CC1	-5	-4.5*	-0.9	0	0.77
O=C(NCCCn1ccnc1)c1cn(Cc2ccc(F)cc2)nn1	-13	-0.081	-0.52	1	-0.016
O=C(CCCCn1c(=O)c2ccccc2n(Cc2ccc(F)cc2Cl)c1=O)NCc1ccco1	.	0.43	14*	.	-0.65
Cc1ccccc1OCCCCCn1ccnc1	-10	-0.044	-0.43	-1	-0.69
CCC(=O)Nc1cc2nn(-c3ccccc3)nc2cc1Cl	11	-1.3	-5.4*	-1	-0.91
Cc1ccccc1-c1nnc(SCc2ccccc2F)o1	89*	-0.19	1.2	0	0.098
Clc1ccc(Oc2nc(Oc3ccc(Cl)cc3)nc(N3CCOCC3)n2)cc1	2	.	.	0	.
CCOC(=O)CNC(=O)CSc1ncnc2c1cnn2-c1ccc(Cl)cc1	-9	-0.41	-0.76	0	0.016
